The results in this text go back to ChEMBL document CHEMBL1765055 (J Med Chem, 2011).

Values joined by “and” are separate entries in the source; they are usually repeats but may differ in a detail not shown here. Identical values can stand only once. Non-standard residues stand in square brackets, D forms with d. Residues, ends and D or L forms follow the SMILES beside them. N(4-hydroxyphenethyl)Gly = O=C(O)CNCCc1ccc(O)cc1; Gly(N-4-hydroxybenzyl) = O=C(O)CNCc1ccc(O)cc1; N(1S-Me-propyl)Gly = CC[C@H](C)NCC(=O)O

Experiment [1] concerns the target T1, Neurotensin receptor type 2 (Homo sapiens, UniProt O95665). Kind of experiment: Displacement of [3H]NT from human NTS2 receptor expressed in HEK293 cells. Type of experiment: cell-based.
Experiment [2] has as its target T1, Neurotensin receptor type 2. The experiment can be described thus: Agonist activity at human NTS2 receptor expressed in HEK293 cells assessed as inhibition of constitutive activity on MAPK-mediated luciferase activity. Type of experiment: functional, cell-based.
For experiment [3] the target is unchanged. The experiment can be described thus: Agonist activity at human NTS2 receptor expressed in HEK293 cells assessed as inhibition of constitutive activity on MAPK-mediated luciferase activity at 3 uM in presence of SR142948A. Type of experiment: functional, cell-based. A digest of the protocol:
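HEK 293 cells transiently expressing hNTS2 plus Elk1 trans-activator/luciferase reporter plasmids were reseeded in 1% FBS medium. They received 3 μM compound together with graded concentrations of the antagonist SR142948A for 24 h at 37 °C. Luciferase luminescence was measured as the readout of constitutive MAPK activity. Mean curves came from 7–11 independent experiments in triplicate.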

Experiment [4] addresses T2, Neurotensin receptor type 1 (Homo sapiens, UniProt P30989). The experiment can be described thus: Displacement of [3H]neurotensin from human NTS1 receptor expressed in CHO cells. The format is cell-based.
The target of experiment [5] is T1, Neurotensin receptor type 2. The experiment can be described thus: Ratio of compound Emax to neurotensin Emax for human NTS2 receptor.
A further experiment is filed under the species Homo sapiens. The experiment can be described thus: Selectivity ratio of Ki for human NTS1 to Ki for human NTS2.
Experiment [6] deals with T2, Neurotensin receptor type 1. Kind of experiment: Ratio of compound Emax to neurotensin Emax for human NTS1 receptor.

T2 sequence (P30989 whole entry): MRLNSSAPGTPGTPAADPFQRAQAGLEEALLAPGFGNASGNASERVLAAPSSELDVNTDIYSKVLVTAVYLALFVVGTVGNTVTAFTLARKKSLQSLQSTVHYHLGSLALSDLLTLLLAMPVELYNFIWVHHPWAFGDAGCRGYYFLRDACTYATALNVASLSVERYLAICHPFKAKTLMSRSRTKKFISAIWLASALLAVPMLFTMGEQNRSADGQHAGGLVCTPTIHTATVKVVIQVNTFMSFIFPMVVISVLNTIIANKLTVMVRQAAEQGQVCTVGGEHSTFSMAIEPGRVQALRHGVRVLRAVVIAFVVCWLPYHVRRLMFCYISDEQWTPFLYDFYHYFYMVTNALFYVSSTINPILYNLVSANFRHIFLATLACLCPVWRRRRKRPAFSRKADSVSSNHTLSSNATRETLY
T1 sequence (O95665 whole entry): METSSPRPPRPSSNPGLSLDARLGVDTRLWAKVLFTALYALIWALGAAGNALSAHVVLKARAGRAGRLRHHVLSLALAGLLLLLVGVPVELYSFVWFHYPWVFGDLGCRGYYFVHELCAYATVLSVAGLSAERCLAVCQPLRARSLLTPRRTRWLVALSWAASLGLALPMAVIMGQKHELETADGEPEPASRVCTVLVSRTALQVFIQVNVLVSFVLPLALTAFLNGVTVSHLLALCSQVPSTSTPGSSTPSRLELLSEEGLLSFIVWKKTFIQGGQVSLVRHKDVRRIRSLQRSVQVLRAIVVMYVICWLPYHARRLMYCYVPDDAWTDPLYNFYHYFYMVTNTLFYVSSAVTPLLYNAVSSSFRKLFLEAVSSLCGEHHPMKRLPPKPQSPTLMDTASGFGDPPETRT

With `CC[C@H](C)[C@H](NC(=O)[C@H](Cc1ccc(O)cc1)NC(=O)[C@@H]1CCCN1C(=O)[C@H](CCCCN)NC(=O)CNCCCCN)C(=O)N[C@@H](CC(C)C)C(=O)O`, the affinity in experiment [1] corresponds to a Ki of 0.74 nM.

`CC[C@H](C)[C@H](NC(=O)CN(CCc1ccc(O)cc1)C(=O)[C@@H]1CCCN1C(=O)[C@H](CCCNC(=N)N)NC(=O)[C@@H](N)CCCNC(=N)N)C(=O)N[C@@H](CC(C)C)C(=O)O`: the Ki in experiment [1] stood at 8.8 nM. Also, the concentration giving a half-maximal response (EC50) in experiment [2] was 480 nM. Moreover, the Activity entry in experiment [3] was “Dose-dependent effect”.

For H-RRPAIL-OH [listing 1 of 2 here], the inhibitory constant (Ki) in experiment [1] stood at 83 nM; in experiment [4], 1300 nM.

In the case of `CC[C@H](C)N(CC(=O)N[C@@H](CC(C)C)C(=O)O)C(=O)[C@H](Cc1ccc(O)cc1)NC(=O)[C@@H]1CCCN1C(=O)[C@H](CCCCN)NC(=O)[C@@H](N)CCCCN` (H-KKPY[N(1S-Me-propyl)Gly]L-OH), the Ki in experiment [1] is 330 nM and 1200 nM; in experiment [4] it was 3000 nM and 3300 nM.

Consider `CC[C@H](C)[C@H](NC(=O)[C@H](Cc1ccc(O)cc1)NC(=O)[C@@H]1CCCN1C(=O)[C@H](CCCCN)NC(=O)[C@@H](N)CCCCN)C(=O)N(CC(=O)O)CC(C)C`, for which, in experiment [1], the Ki worked out at 1600 nM.

`CC[C@H](C)[C@H](NC(=O)CN(CCc1ccccn1)C(=O)[C@@H]1CCCN1C(=O)[C@H](CCCNC(=N)N)NC(=O)[C@@H](N)CCCNC(=N)N)C(=O)N[C@@H](CC(C)C)C(=O)O` had an inhibition constant (Ki) in experiment [1] of 100 nM.

On to H-RAPYIL-OH [listing 1 of 2 here], for which the figures for the inhibition constant (Ki) in experiment [1] and in experiment [4] were 24 nM and 11 nM, respectively.

H-RRAYIL-OH [listing 1 of 2 here]: the Ki in experiment [1] came to 63 nM; in experiment [4], 26 nM.

`CC[C@H](C)[C@H](NC(=O)CN(CCc1ccc(O)cc1)C(=O)[C@@H]1CCCN1C(=O)[C@H](CCCNC(=N)N)NC(=O)[C@@H](N)CCCCN)C(=O)N[C@@H](CC(C)C)C(=O)O` (H-KRP[N(4-hydroxyphenethyl)Gly]IL-OH): the Emax in experiment [5] is 4.6. Further, in the experiment listed under Homo sapiens, the Ratio Ki is 1900. Also, the Ki is 4.4 nM in experiment [1] and 8300 nM in experiment [4]. In experiment [2], the half-maximal effective concentration (EC50) is 690 nM.

Consider H-RAPYIL-OH [listing 2 of 2 here], for which, in the experiment listed under Homo sapiens, the Ratio Ki came out at 0.46.

Take `CC[C@H](C)[C@H](NC(=O)[C@H](Cc1ccc(O)cc1)NC(=O)[C@@H]1CCCN1C(=O)[C@H](CCCNC(=N)N)NC(=O)[C@@H](N)CCCNC(=N)N)C(=O)N[C@@H](C)C(=O)O`: the affinity in experiment [1], expressed as Ki, was 1300 nM.

With `CC[C@H](C)[C@H](NC(=O)[C@H](Cc1ccc(O)cc1)NC(=O)[C@@H]1CCCN1C(=O)CN(CCCCN)C(=O)[C@@H](N)CCCCN)C(=O)N[C@@H](CC(C)C)C(=O)O`, the Ki in experiment [1] stood at 21 nM.

Regarding `CC[C@H](C)[C@H](NC(=O)CN(Cc1ccc(O)cc1)C(=O)[C@@H]1CCCN1C(=O)[C@H](CCCCN)NC(=O)[C@@H](N)CCCCN)C(=O)N[C@@H](CC(C)C)C(=O)O` (H-KKP[Gly(N-4-hydroxybenzyl)]IL-OH), in the experiment listed under Homo sapiens, the Ratio Ki was determined as 30. In addition, the inhibition constant (Ki) in experiment [1] stood at 1000 nM; in experiment [4], 30000 nM.

As for H-RRPAIL-OH [listing 2 of 2 here], in the experiment filed under Homo sapiens, the Ratio Ki amounted to 16.

Take H-RRPYAL-OH [listing 1 of 2 here]: in the experiment filed under Homo sapiens, the Ratio Ki turned out to be 1.6.

For `CC[C@H](C)[C@H](NC(=O)CN(CCc1ccccc1)C(=O)[C@@H]1CCCN1C(=O)[C@H](CCCN=C(N)N)NC(=O)[C@@H](N)CCCN=C(N)N)C(=O)N[C@@H](CC(C)C)C(=O)O`, the Ki in experiment [1] is 20 nM.

As for H-RRAYIL-OH [listing 2 of 2 here], in the experiment listed under Homo sapiens, the Ratio Ki is 0.41.

Compound `CC[C@H](C)[C@H](NC(=O)[C@H](CC1=CC=C(O)CC1)NC(=O)[C@@H]1CCCN1C(=O)[C@H](CCCNC(=N)N)NC(=O)[C@@H](N)CCCNC(=N)N)C(=O)N[C@@H](CC(C)C)C(=O)O` gave a dissociation constant Kd in experiment [1] of 1.2 nM.

As for H-RRPYAL-OH [listing 2 of 2 here], the inhibition constant (Ki) in experiment [1] amounted to 63 nM; in experiment [4], 100 nM.

For the compound `CC[C@H](C)[C@H](NC(=O)CN(CCc1ccc(O)cc1)C(=O)[C@@H]1CCCN1C(=O)[C@H](CCCCN)NC(=O)[C@@H](N)CCCNC(=N)N)C(=O)N[C@@H](CC(C)C)C(=O)O` (H-RKP[N(4-hydroxyphenethyl)Gly]IL-OH), the results for the Emax in experiment [5] and in experiment [6] were 2.6 and 0.07, respectively. The Ratio Ki in the experiment listed under Homo sapiens is 12000. Besides, the Ki is 6.7 nM in experiment [1] and 80000 nM in experiment [4]. Besides, the EC50 in experiment [2] came to 840 nM.

For the compound `CC[C@H](C)[C@H](NC(=O)CN(CCc1ccc(OC)cc1)C(=O)[C@@H]1CCCN1C(=O)[C@H](CCCN=C(N)N)NC(=O)[C@@H](N)CCCN=C(N)N)C(=O)N[C@@H](CC(C)C)C(=O)O`, in experiment [1], the affinity corresponds to a Ki of 38 nM.

For the compound `CC[C@H](C)[C@H](NC(=O)CN(CCc1ccc(O)cc1)C(=O)[C@@H]1CCCN1C(=O)[C@H](CCCCN)NC(=O)[C@@H](N)CCCCN)C(=O)N[C@@H](CC(C)C)C(=O)O` (H-KKP[N(4-hydroxyphenethyl)Gly]IL-OH), the Emax in experiment [5] turned out to be 3.1. Also, the Ratio Ki in the experiment listed under Homo sapiens is 7400. Moreover, the Ki in experiment [1] came to 4.3 nM; in experiment [4], 32000 nM. For the same compound, the EC50 in experiment [2] was determined as 590 nM.

In turn, `CC[C@H](C)[C@H](NC(=O)[C@H](Cc1ccc(O)cc1)NC(=O)[C@@H]1CCCN1C(=O)[C@H](CCCCN)NC(=O)[C@@H](N)CCCCN)C(=O)N[C@@H](CC(C)C)C(=O)O` registered a Ki in experiment [1] of 6.1 nM.

For H-ARPYIL-OH, the Ratio Ki in the experiment filed under Homo sapiens was found to be 0.082. Besides, the results for the Ki in experiment [1] and in experiment [4] were 56 nM and 4.6 nM, respectively.

As usually defined, the Ki is a measure of affinity in units of concentration, obtained from inhibition or displacement. Read a low Ki as higher affinity. As usually defined, the EC50 is the concentration that produces a half-maximal response. What is called Kd is a measure of binding affinity in units of concentration. High values mean lower affinity, low ones higher affinity.
